Measurements from ChEMBL document CHEMBL4689842, “EUbOPEN Chemogenomics Library wave 1” (2021).

System: HEK-293T
Assay: Multiplex assay against HEK293T;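 on Population Tubulin-Different-Phenotype (%): share of the cells with healthy nuclei that show this phenotype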
Format: toxicity, cell-based
Conditions: human
Outline: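 Cells stained live at seeding with Hoechst33342, BioTracker Green Microtubule Cytoskeleton Dye, MitoTracker Red and Annexin V Alexa Fluor 680 were imaged on a CQ1 microscope at 37°C and 5% CO2 after compound addition. Their classification by CellPathfinder machine-learning gating ran from Hoechst high-intensity objects versus normal cells, to healthy, pyknosed or fragmented nuclei among normal cells, to mitotic or apoptotic among pyknosed cells. Tubulin, mitochondrial-mass and membrane-permeability phenotypes are per cents of healthy-nucleus cells.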

[1] = 12 h, 1 µM, compound concentration 1 uM, replicate 1
[2] = 12 h, 1 µM, compound concentration 1 uM, replicate 2
[3] = 12 h, 10 µM, compound concentration 10 uM, replicate 1
[4] = 12 h, 10 µM, compound concentration 10 uM, replicate 2
[5] = 24 h, 1 µM, compound concentration 1 uM, replicate 1
[6] = 24 h, 1 µM, compound concentration 1 uM, replicate 2
[7] = 24 h, 10 µM, compound concentration 10 uM, replicate 1
[8] = 24 h, 10 µM, compound concentration 10 uM, replicate 2
[9] = 48 h, 1 µM, compound concentration 1 uM, replicate 1
[10] = 48 h, 1 µM, compound concentration 1 uM, replicate 2
[11] = 48 h, 10 µM, compound concentration 10 uM, replicate 1
[12] = 48 h, 10 µM, compound concentration 10 uM, replicate 2

## O=c1cc(N2CCOCC2)oc2c(-c3cccc4c3sc3ccccc34)cccc12
[1]
  Population Apoptotic (%): 46%
  Population Fragmented Nuclei (%): 7%
  Population Hoechst High Intensity Objects (%): 12%
  Population Membrane Permeable-Phenotype (%): 3%
  Population Mitochondria Different-Phenotype (%): 92%
  Population Mitotic Cells (%): 53%
  Population Normal (%): 87%
  Population Pyknosed Nuclei (%): 52%
  Population Tubulin-Different-Phenotype (%): 58%
  Total Cell Count: 283
[2]
  Population Apoptotic (%): 14%
  Population Fragmented Nuclei (%): 5%
  Population Healthy Nuclei (%): 40%
  Population Hoechst High Intensity Objects (%): 4%
  Population Membrane Permeable-Phenotype (%): 1%
  Population Mitochondria Different-Phenotype (%): 20%
  Population Mitotic Cells (%): 85%
  Population Normal (%): 95%
  Population Pyknosed Nuclei (%): 53%
  Population Tubulin-Different-Phenotype (%): 19%
  Total Cell Count: 224
[3]
  Population Apoptotic (%): 61%
  Population Fragmented Nuclei (%): 16%
  Population Healthy Nuclei (%): 14%
  Population Hoechst High Intensity Objects (%): 14%
  Population Membrane Permeable-Phenotype (%): 8%
  Population Mitochondria Different-Phenotype (%): 100%
  Population Mitotic Cells (%): 38%
  Population Normal (%): 85%
  Population Pyknosed Nuclei (%): 68%
  Population Tubulin-Different-Phenotype (%): 91%
  Total Cell Count: 192
[4]
  Population Apoptotic (%): 49%
  Population Fragmented Nuclei (%): 8%
  Population Healthy Nuclei (%): 7%
  Population Hoechst High Intensity Objects (%): 6%
  Population Mitochondria Different-Phenotype (%): 91%
  Population Mitotic Cells (%): 50%
  Population Normal (%): 93%
  Population Pyknosed Nuclei (%): 83%
  Population Tubulin-Different-Phenotype (%): 83%
  Total Cell Count: 172
[5]
  Population Apoptotic (%): 53%
  Population Fragmented Nuclei (%): 9%
  Population Healthy Nuclei (%): 44%
  Population Hoechst High Intensity Objects (%): 12%
  Population Membrane Permeable-Phenotype (%): 2%
  Population Mitochondria Different-Phenotype (%): 77%
  Population Mitotic Cells (%): 46%
  Population Normal (%): 87%
  Population Pyknosed Nuclei (%): 46%
  Population Tubulin-Different-Phenotype (%): 40%
  Total Cell Count: 310
[6]
  Population Apoptotic (%): 16%
  Population Fragmented Nuclei (%): 3%
  Population Healthy Nuclei (%): 60%
  Population Hoechst High Intensity Objects (%): 4%
  Population Membrane Permeable-Phenotype (%): 3%
  Population Mitochondria Different-Phenotype (%): 22%
  Population Mitotic Cells (%): 83%
  Population Normal (%): 95%
  Population Pyknosed Nuclei (%): 36%
  Population Tubulin-Different-Phenotype (%): 38%
  Total Cell Count: 272
[7]
  Population Apoptotic (%): 61%
  Population Fragmented Nuclei (%): 15%
  Population Healthy Nuclei (%): 12%
  Population Hoechst High Intensity Objects (%): 16%
  Population Membrane Permeable-Phenotype (%): 0%
  Population Mitochondria Different-Phenotype (%): 100%
  Population Mitotic Cells (%): 38%
  Population Normal (%): 83%
  Population Pyknosed Nuclei (%): 71%
  Population Tubulin-Different-Phenotype (%): 100%
  Total Cell Count: 206
[8]
  Population Apoptotic (%): 60%
  Population Fragmented Nuclei (%): 7%
  Population Healthy Nuclei (%): 22%
  Population Hoechst High Intensity Objects (%): 2%
  Population Mitotic Cells (%): 39%
  Population Normal (%): 97%
  Population Pyknosed Nuclei (%): 69%
  Total Cell Count: 186
[9]
  Population Apoptotic (%): 30%
  Population Fragmented Nuclei (%): 17%
  Population Healthy Nuclei (%): 42%
  Population Hoechst High Intensity Objects (%): 9%
  Population Membrane Permeable-Phenotype (%): 2%
  Population Mitochondria Different-Phenotype (%): 44%
  Population Mitotic Cells (%): 70%
  Population Normal (%): 90%
  Population Pyknosed Nuclei (%): 40%
  Population Tubulin-Different-Phenotype (%): 45%
  Total Cell Count: 384
[10]
  Population Apoptotic (%): 14%
  Population Fragmented Nuclei (%): 7%
  Population Healthy Nuclei (%): 77%
  Population Hoechst High Intensity Objects (%): 3%
  Population Membrane Permeable-Phenotype (%): 3%
  Population Mitochondria Different-Phenotype (%): 6%
  Population Mitotic Cells (%): 85%
  Population Normal (%): 96%
  Population Pyknosed Nuclei (%): 15%
  Population Tubulin-Different-Phenotype (%): 26%
  Total Cell Count: 477
[11]
  Population Apoptotic (%): 68%
  Population Fragmented Nuclei (%): 24%
  Population Healthy Nuclei (%): 20%
  Population Hoechst High Intensity Objects (%): 17%
  Population Membrane Permeable-Phenotype (%): 0%
  Population Mitochondria Different-Phenotype (%): 100%
  Population Mitotic Cells (%): 31%
  Population Normal (%): 82%
  Population Pyknosed Nuclei (%): 55%
  Population Tubulin-Different-Phenotype (%): 93%
  Total Cell Count: 186
[12]
  Population Apoptotic (%): 61%
  Population Fragmented Nuclei (%): 8%
  Population Healthy Nuclei (%): 29%
  Population Hoechst High Intensity Objects (%): 8%
  Population Mitochondria Different-Phenotype (%): 94%
  Population Mitotic Cells (%): 38%
  Population Normal (%): 91%
  Population Pyknosed Nuclei (%): 62%
  Population Tubulin-Different-Phenotype (%): 96%
  Total Cell Count: 185
